ChEMBL document CHEMBL1148917, “Dibenzyl bromophenols with diverse dimerization patterns from the brown alga Leathesia nana” (J Nat Prod, 2004)

What was measured:
Type in all cases: functional, cell-based
[1] = tested on: BGC-823; experiment: Cytotoxicity against human BGC823 cells after 96 hrs by MTT assay
Outline: (§1)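 Cells grown in RPMI1640 with 10% FBS, penicillin and streptomycin at 37 °C under humidified 5% CO2; seeded at 1200 cells/well and dosed 24 h later. Five concentrations per compound in DMSO (0.1% final), three parallel wells each. After 96 h exposure, MTT conversion to formazan read at 570 nm; IC50 calculated from the readings.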

[2] = tested on: MCF7; experiment: Cytotoxicity against human MCF7 cells after 96 hrs by MTT assay; outline: as §1
[3] = tested on: A549; experiment: Cytotoxicity against human A549 cells after 96 hrs by MTT assay; outline: as §1
[4] = tested on: HCT-8; experiment: Cytotoxicity against human HCT8 cells after 96 hrs by MTT assay; outline: as §1
[5] = tested on: Bel-7402; experiment: Cytotoxicity against human Bel7402 cells after 96 hrs by MTT assay; outline: as §1

Q: For `CCOCc1cc(O)c(O)c(Br)c1Cc1cc(O)c(O)c(Br)c1Br`, which IC50 [1] is on record?
A: 4.6 µM

Q: What about the IC50 [2] of the same molecule?
A: 3.4 µM

Q: And the IC50 [3]?
A: > 19 µM

Q: And the IC50 [4]?
A: 2.8 µM

Q: And the IC50 [5]?
A: 0.0055 uM/ml

Q: `COCc1cc(O)c(O)c(Br)c1Cc1cc(O)c(O)c(Br)c1Br` was tested. Which IC50 [1] did it give?
A: 18 µM

Q: What about the IC50 [2] of the same molecule?
A: 4.6 µM

Q: And the IC50 [3]?
A: 5.4 µM

Q: What about the IC50 [4] of the same molecule?
A: 5.9 µM

Q: What about the IC50 [5] of the same molecule?
A: 0.0074 uM/ml

Q: For `Oc1cc(Cc2cc(O)c(O)c(Br)c2Br)c(Br)c(Br)c1O`, which IC50 [1] is on record?
A: 3.8 µM

Q: What about the IC50 [2] of the same molecule?
A: 2.7 µM

Q: And the IC50 [3]?
A: 1.8 µM

Q: And the IC50 [4]?
A: 2.2 µM

Q: And the IC50 [5]?
A: > 0.0182 uM/ml

Q: Which IC50 [1] does the source give for `Oc1cc(COCc2cc(O)c(O)c(Br)c2Br)c(Br)c(Br)c1O` here?
A: 8.6 µM

Q: What about the IC50 [2] of the same molecule?
A: 21.4 µM

Q: And the IC50 [3]?
A: > 19.5 µM

Q: And the IC50 [4]?
A: 20.7 µM

Q: What about the IC50 [5] of the same molecule?
A: > 0.0019 uM/ml

Q: For `COCc1c(Br)c(Br)c(O)c(O)c1Cc1cc(O)c(O)c(Br)c1Br`, which IC50 [1] is on record?
A: 8.8 µM

Q: And the IC50 [2]?
A: 2.7 µM

Q: What about the IC50 [3] of the same molecule?
A: 2.5 µM

Q: What about the IC50 [4] of the same molecule?
A: > 16.8 µM

Q: What about the IC50 [5] of the same molecule?
A: 0.0048 uM/ml
